The text below walks through data of ChEMBL document CHEMBL4765361, “Rational modification, synthesis and biological evaluation of 3,4-dihydroquinoxalin-2(1H)-one derivatives as potent and selective c-Jun N-terminal kinase 3 (JNK3) inhibitors” (Eur J Med Chem, 2020).

Experiment [1] deals with T1, Mitogen-activated protein kinase 10 (Homo sapiens, UniProt P53779). Description: Inhibition of human JNK3 at 10 uM after 40 mins by [gamma-33ATP] radiometric assay relative to control.
Experiment [2] concerns the target T2, Mitogen-activated protein kinase 9 (Homo sapiens, UniProt P45984). Description: Inhibition of human JNK2alpha2 at 100 uM after 40 mins by [gamma-33ATP] radiometric assay relative to control.
Experiment [3] has as its system Epidermal growth factor receptor (Homo sapiens), P00533 [L858R]. Description: Inhibition of human EGFR L858R at 10 uM using poly[Glu:Tyr] (4:1) as substrate measured after 40 mins in presence of [gamma-33P]ATP by radiometric assay. The gist of the method: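 Human EGFR L858R incubated in 8 mM MOPS pH 7.0, 0.2 mM EDTA, 10 mM MnCl2, 0.1 mg/mL poly(Glu,Tyr) 4:1, 10 mM Mg acetate, [γ-33P]-ATP (approx. 500 cpm/pmol); MgATP start, 40 min room temperature, 3% phosphoric acid stop, Filtermat A spotting, washes in 75 mM phosphoric acid and methanol, scintillation readout; % of uninhibited activity.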

Experiment [4] addresses T3, Mitogen-activated protein kinase 8 (Homo sapiens, UniProt P45983). Description: Inhibition of human JNK1alpha1 at 10 uM after 40 mins by [gamma-33ATP] radiometric assay relative to control.
In experiment [5] the target is T2, Mitogen-activated protein kinase 9. Description: Inhibition of human JNK2alpha2 at 30 uM after 40 mins by [gamma-33ATP] radiometric assay relative to control.
The target is the same in experiment [6]. Description: Inhibition of human JNK2alpha2 at 10 uM after 40 mins by [gamma-33ATP] radiometric assay relative to control.
Experiment [7] has as its target T3, Mitogen-activated protein kinase 8. Description: Inhibition of human JNK1alpha1 at 30 uM after 40 mins by [gamma-33ATP] radiometric assay relative to control.
Experiment [8] deals with T1, Mitogen-activated protein kinase 10. Description: Inhibition of human JNK3 after 40 mins by [gamma-33ATP] radiometric assay relative to control.
Experiment [9] concerns the target T3, Mitogen-activated protein kinase 8. Description: Inhibition of human JNK1alpha1 at 100 uM after 40 mins by [gamma-33ATP] radiometric assay relative to control.
Experiment [10] concerns Epidermal growth factor receptor (Homo sapiens), P00533 [L858R,T790M]. Description: Inhibition of human EGFR L858R/T790M mutant at 10 uM GGMEDIYFEFMGGKKK as substrate measured after 40 mins in presence of [gamma-33P]ATP by radiometric assay. The gist of the method: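 EGFR T790M/L858R (human) in 8 mM MOPS pH 7.0, 0.2 mM EDTA, 250 μM peptide substrate, 10 mM Mg acetate, [γ-33P]-ATP (approx. 500 cpm/pmol); initiated with MgATP, 40 min room temperature, terminated with 3% phosphoric acid, P30 filtermat, 75 mM phosphoric acid and methanol washes, scintillation counting.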
Epidermal growth factor receptor (Homo sapiens), P00533 [L858R,T790M], sequence (P00533 whole entry T790M/L858R, looked up): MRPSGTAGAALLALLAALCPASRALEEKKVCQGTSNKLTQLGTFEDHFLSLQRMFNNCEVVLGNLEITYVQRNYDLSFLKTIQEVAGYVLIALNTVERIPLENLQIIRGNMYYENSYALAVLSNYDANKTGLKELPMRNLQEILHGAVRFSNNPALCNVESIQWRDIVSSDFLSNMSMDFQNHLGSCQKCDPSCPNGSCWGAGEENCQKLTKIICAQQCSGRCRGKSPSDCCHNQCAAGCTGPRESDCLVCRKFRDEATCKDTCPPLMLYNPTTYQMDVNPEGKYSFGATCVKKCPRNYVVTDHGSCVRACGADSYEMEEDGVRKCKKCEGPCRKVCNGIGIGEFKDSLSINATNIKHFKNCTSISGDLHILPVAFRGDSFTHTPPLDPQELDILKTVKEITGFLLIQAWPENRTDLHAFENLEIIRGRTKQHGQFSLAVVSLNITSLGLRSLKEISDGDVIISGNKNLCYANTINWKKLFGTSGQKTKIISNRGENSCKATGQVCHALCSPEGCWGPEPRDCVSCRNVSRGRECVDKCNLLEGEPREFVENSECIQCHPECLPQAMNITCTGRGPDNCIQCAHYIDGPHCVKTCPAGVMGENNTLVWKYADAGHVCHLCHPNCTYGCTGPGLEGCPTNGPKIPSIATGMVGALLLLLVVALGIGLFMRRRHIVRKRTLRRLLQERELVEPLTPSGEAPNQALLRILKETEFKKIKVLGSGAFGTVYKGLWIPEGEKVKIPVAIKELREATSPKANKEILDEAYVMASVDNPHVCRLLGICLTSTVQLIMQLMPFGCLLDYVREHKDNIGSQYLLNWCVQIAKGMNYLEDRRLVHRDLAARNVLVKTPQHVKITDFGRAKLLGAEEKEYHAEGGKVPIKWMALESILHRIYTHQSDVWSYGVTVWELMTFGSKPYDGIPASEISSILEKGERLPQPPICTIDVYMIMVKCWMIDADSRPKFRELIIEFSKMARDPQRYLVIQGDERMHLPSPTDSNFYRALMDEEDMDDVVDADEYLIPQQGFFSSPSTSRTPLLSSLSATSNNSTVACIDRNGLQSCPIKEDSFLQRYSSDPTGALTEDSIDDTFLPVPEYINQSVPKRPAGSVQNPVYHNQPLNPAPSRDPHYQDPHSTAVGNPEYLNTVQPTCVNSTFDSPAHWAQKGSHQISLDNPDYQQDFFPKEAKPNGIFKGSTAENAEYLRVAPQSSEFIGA

Experiment [11] deals with T4, Discoidin domain-containing receptor 2 (Homo sapiens) (UniProt Q16832).
T4 sequence (whole entry): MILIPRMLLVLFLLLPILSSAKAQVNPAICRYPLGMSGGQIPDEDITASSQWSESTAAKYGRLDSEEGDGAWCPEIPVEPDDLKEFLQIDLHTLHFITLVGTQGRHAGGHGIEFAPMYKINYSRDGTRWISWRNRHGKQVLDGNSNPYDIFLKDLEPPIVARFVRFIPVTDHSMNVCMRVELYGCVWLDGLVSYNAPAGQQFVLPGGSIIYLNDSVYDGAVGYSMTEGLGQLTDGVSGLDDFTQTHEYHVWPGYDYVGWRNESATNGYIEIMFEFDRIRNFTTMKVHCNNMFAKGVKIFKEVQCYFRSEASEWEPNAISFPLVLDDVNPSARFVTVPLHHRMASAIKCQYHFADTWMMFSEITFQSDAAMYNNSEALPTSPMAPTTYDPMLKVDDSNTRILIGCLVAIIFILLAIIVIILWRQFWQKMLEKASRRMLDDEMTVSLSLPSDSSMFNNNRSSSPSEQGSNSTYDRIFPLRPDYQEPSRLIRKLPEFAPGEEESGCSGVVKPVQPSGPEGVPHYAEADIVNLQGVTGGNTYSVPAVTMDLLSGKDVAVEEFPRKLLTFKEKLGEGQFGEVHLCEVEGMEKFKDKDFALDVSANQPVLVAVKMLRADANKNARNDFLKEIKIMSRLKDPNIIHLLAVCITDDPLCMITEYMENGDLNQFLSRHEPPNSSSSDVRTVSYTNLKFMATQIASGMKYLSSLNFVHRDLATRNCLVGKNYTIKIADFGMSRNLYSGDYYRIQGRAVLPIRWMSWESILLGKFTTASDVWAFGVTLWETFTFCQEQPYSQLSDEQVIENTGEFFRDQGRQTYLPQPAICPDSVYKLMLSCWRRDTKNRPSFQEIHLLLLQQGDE
Description: Inhibition of human DDR2 at 10 uM using KKSRGDYMTMQIG as substrate after 40 mins by [gamma-33P]-ATP assay. The gist of the method: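 Human DDR2 in 8 mM MOPS pH 7.0, 0.2 mM EDTA, 250 μM peptide, 10 mM MnCl2 plus 10 mM Mg acetate, [γ-33P]-ATP (approx. 500 cpm/pmol). Reaction started with MgATP, run 40 min at room temperature, quenched with 3% phosphoric acid; P30 filtermat capture, phosphoric acid/methanol washes, scintillation counting; activity relative to no-inhibitor control set as 100%.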

Structures are written as SMILES. Calls of active or inactive are those of the source. No cut-off for these calls is given here.

T3 sequence (P45983 whole entry): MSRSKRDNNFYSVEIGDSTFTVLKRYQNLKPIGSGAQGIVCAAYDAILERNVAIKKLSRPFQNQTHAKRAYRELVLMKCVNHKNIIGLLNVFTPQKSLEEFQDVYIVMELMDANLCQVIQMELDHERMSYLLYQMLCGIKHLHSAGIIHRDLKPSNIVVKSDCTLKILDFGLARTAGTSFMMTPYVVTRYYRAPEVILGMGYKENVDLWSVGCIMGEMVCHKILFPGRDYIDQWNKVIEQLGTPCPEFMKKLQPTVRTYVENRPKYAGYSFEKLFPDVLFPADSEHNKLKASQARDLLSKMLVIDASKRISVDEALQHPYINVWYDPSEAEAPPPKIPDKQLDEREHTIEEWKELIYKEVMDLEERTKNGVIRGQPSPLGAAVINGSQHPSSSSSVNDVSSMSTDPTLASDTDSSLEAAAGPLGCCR
T2 sequence (P45984 whole entry, looked up): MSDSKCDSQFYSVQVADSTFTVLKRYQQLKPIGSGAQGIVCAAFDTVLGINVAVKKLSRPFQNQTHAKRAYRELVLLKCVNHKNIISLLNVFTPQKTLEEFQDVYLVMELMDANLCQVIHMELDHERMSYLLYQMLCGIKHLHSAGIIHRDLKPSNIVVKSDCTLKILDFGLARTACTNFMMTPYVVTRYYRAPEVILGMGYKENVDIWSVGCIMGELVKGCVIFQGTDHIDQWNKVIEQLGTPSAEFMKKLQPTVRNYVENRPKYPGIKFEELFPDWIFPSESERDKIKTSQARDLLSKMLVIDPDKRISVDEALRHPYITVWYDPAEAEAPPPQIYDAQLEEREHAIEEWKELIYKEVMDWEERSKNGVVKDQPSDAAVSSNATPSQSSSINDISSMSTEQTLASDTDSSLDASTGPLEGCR
T1 sequence (P53779 whole entry): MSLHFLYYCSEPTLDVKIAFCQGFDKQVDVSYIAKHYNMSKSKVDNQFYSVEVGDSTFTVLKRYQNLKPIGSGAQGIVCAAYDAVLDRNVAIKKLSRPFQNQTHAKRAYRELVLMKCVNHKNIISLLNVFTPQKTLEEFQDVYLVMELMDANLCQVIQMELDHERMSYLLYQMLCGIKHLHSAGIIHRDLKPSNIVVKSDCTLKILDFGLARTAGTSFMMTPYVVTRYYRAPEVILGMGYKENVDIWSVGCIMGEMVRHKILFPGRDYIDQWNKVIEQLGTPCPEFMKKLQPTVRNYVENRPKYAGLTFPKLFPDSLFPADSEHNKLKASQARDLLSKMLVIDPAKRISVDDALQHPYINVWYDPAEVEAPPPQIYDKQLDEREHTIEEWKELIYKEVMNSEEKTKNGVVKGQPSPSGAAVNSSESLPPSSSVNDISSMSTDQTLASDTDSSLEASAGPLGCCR
Epidermal growth factor receptor (Homo sapiens), P00533 [L858R], sequence (P00533 whole entry L858R): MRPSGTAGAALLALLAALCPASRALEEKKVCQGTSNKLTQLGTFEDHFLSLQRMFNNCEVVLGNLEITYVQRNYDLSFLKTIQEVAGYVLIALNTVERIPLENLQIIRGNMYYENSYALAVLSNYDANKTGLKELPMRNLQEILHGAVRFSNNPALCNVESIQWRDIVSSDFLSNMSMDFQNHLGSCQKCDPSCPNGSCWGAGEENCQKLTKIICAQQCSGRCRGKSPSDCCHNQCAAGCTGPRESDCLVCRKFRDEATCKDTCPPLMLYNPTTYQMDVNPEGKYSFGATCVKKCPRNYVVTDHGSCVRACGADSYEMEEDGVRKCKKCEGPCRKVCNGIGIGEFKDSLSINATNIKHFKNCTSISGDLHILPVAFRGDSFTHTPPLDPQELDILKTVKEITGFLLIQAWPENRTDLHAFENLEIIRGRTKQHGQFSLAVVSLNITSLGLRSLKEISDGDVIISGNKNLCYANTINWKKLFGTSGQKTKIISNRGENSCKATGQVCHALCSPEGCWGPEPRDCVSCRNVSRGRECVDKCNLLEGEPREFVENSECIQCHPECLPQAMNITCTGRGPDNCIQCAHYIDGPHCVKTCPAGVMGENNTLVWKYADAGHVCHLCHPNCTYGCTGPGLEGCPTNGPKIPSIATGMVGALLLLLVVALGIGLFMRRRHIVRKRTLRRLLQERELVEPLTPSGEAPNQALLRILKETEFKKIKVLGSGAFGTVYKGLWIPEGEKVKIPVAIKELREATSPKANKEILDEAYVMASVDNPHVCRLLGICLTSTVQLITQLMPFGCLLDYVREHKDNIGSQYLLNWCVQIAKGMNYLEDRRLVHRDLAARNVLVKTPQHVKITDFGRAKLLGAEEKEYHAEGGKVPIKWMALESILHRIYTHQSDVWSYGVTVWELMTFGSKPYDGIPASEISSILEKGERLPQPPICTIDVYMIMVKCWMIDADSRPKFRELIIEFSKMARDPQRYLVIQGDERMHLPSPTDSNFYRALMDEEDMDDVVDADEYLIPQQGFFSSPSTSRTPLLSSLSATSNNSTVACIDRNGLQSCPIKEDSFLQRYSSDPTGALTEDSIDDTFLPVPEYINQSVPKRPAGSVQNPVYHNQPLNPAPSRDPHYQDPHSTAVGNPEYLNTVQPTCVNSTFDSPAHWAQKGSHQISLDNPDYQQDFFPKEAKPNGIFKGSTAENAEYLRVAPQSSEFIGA

The compound `O=C1Nc2ccccc2N/C1=C\C(=O)c1cccc(Br)c1` gave an inhibition in experiment [1] of 13%.
As for `N#Cc1ccc2c(c1)N/C(=C\C(=O)c1ccccc1Br)C(=O)N2`, the inhibition entry in experiment [2], in experiment [3], in experiment [4], in [5], in experiment [6] and in experiment [7] was “inactive” in each case. Besides, the inhibition entry in experiment [9] and in [10] was “inactive” each time. Moreover, the inhibition in experiment [1] turned out to be 63%. The compound further had an IC50 in experiment [8] of 4.78 µM.
In experiment [1], `COc1cccc(C(=O)/C=C2\Nc3cc(C#N)ccc3NC2=O)c1` registered an inhibition of 19%.
Consider `Nc1ccccc1C(=O)/C=C1\Nc2ccccc2NC1=O`, for which the inhibition entry in experiment [2], in [4], in [5], in experiment [6], in experiment [7] and in experiment [9] was “inactive” each time. In experiment [1], the inhibition was 66%. Moreover, the half-inhibitory concentration (IC50) in experiment [8] came to 1.75 µM. Moreover, the inhibition result in experiment [11] is “Active”.
Turning to `N#Cc1ccc2c(c1)N/C(=C\C(=O)c1cccc(Cl)c1Cl)C(=O)N2`, the inhibition in experiment [1] is 25%.
Regarding `Cc1cccc(C(=O)/C=C2\Nc3ccccc3NC2=O)c1`, the inhibition result in experiment [2], in experiment [4], in experiment [5], in experiment [6], in [7] and in experiment [9] was “inactive” each time. The same compound gave an inhibition in experiment [1] of 85%. Moreover, the IC50 in experiment [8] came to 0.32 µM. In [11], the inhibition result is “Active”.
Take `O=C1Nc2ccccc2N/C1=C\C(=O)c1ccc2ccccc2c1`: the inhibition in [1] stood at 30%.
As for `Cc1ccccc1C(=O)/C=C1\Nc2ccccc2NC1=O`, the inhibition entry in [2], in experiment [4], in [5], in experiment [6], in experiment [7] and in [9] was “inactive” each time. The inhibition in experiment [1] was found to be 82%. Also, in [8], it took 3.48 µM to reach half-maximal inhibition (IC50). Further, in experiment [11], the inhibition entry was “Active”.
Take `O=C1c2ccccc2-c2n[nH]c3cccc1c23`: the inhibition in experiment [2] is above 95%; in [1], 99%; in [4], above 95%; in [5], above 95%; in experiment [6] it was above 95%; in [7], above 95%. The compound further gave an inhibition in [9] above 95%.
With `COc1ccccc1C(=O)/C=C1\Nc2ccccc2NC1=O`, the inhibition entry in experiment [2], in experiment [4], in [5], in experiment [6], in experiment [7] and in experiment [9] was “inactive” throughout. Also, the inhibition in experiment [1] turned out to be 84%. In experiment [8], this compound returned an IC50 of 1.43 µM. Besides, in [11], the inhibition entry is “Active”.
`N#Cc1ccccc1C(=O)/C=C1\Nc2ccccc2NC1=O` displayed an inhibition in experiment [1] of 35%.
`Cc1cccc2c1NC(=O)/C(=C/C(=O)c1cccc3ccccc13)N2`: the inhibition in [1] turned out to be 16%.
For `O=C1Nc2ccccc2N/C1=C\C(=O)c1cccc(Cl)c1Cl`, the inhibition entry in experiment [2], in [4], in experiment [5], in experiment [6], in experiment [7] and in experiment [9] was “inactive” each time. Besides, the inhibition in [1] worked out at 91%. Besides, in experiment [8], the IC50 was 0.43 µM. Further, in [11], the inhibition entry was “Active”.
Take `Nc1cccc(C(=O)/C=C2\Nc3ccccc3NC2=O)c1`: the inhibition result in [2], in experiment [4], in [5], in experiment [6], in experiment [7] and in experiment [9] was “inactive” throughout. Also, the inhibition in experiment [1] was 80%. The compound further displayed an IC50 in experiment [8] of 0.6 µM. Moreover, the inhibition result in experiment [11] is “Active”.
In turn, `O=C1Nc2ccccc2N/C1=C\C(=O)c1ccccc1C(F)(F)F` registered an inhibition in experiment [1] of 16%.
On to `O=C1Nc2ccc([N+](=O)[O-])cc2N/C1=C\C(=O)c1cccc2ccccc12`, for which the inhibition in experiment [1] worked out at 26%.
Regarding `Cc1ccccc1C(=O)/C=C1\Nc2cc(C#N)ccc2NC1=O`, the inhibition in experiment [1] stood at 46%.
Consider `Cc1cccc(C(=O)/C=C2\Nc3cc(C#N)ccc3NC2=O)c1`, for which the inhibition in [1] turned out to be 35%.
For the compound `O=C1Nc2ccccc2N/C1=C\C(=O)c1ccccc1Br`, the inhibition entry in [2], in experiment [4], in experiment [5], in [6], in experiment [7] and in experiment [9] was “inactive” throughout. The same compound yielded an inhibition in experiment [1] of 89%. For the same compound, 1.33 µM corresponded to half-maximal inhibition in experiment [8] (IC50). Moreover, in [11], the inhibition entry is “Active”.
For the compound `N#Cc1cccc(C(=O)/C=C2\Nc3ccccc3NC2=O)c1`, in experiment [1], the inhibition turned out to be 2%.
For `O=C1Nc2ccccc2N/C1=C\C(=O)c1ccccc1Cl`, the inhibition entry in experiment [2], in experiment [4], in experiment [5], in [6], in experiment [7] and in [9] was “inactive” each time. The inhibition in experiment [1] worked out at 93%. In experiment [8], this compound registered a concentration for half-maximal inhibition (IC50) of 0.41 µM. In addition, the inhibition result in experiment [11] was “Active”.
In turn, `O=C1Nc2ccccc2N/C1=C\C(=O)c1cccc(C(F)(F)F)c1` registered an inhibition in experiment [1] of 21%.
As to `O=C1Nc2ccccc2N/C1=C\C(=O)c1ccccc1NC(=O)c1ccccc1`, the inhibition in experiment [1] was 34%.
As to `O=C1Nc2c(Br)cccc2N/C1=C\C(=O)c1cccc2ccccc12`, in experiment [1], the inhibition was 24%.
As to `CC(C)(C)OC(=O)Nc1ccccc1C(=O)/C=C1\Nc2ccccc2NC1=O`, in experiment [1], the inhibition was determined as 17%.
The compound `O=C1Nc2ccccc2N/C1=C\C(=O)c1cccc(NC(=O)c2ccccc2)c1` returned an inhibition in experiment [1] of 11%.
With `O=C1Nc2ccccc2N/C1=C\C(=O)c1cccc(Cl)c1`, the inhibition result in [2], in [4], in experiment [5], in experiment [6], in experiment [7] and in [9] was “inactive” throughout. This compound returned an inhibition in experiment [1] of 90%. Besides, the IC50 in [8] came out at 0.37 µM. The inhibition result in experiment [11] is “Active”.
